Reference: ChEMBL document CHEMBL2086386, “Potent and orally efficacious benzothiazole amides as TRPV1 antagonists” (Bioorg Med Chem Lett, 2012)
In brackets after ≈: the same amount, converted by molar mass. Activity calls are given as the source filed them.

What was measured:
[1] = Aqueous solubility of the compound in sodium phosphate buffer at pH 7.4; assay type: physicochemical
Method in brief: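 Solubility measured in 0.1 M sodium phosphate buffer.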

[2] = molecular target: Transient receptor potential cation channel subfamily V member 1 (Homo sapiens, UniProt Q8NER1); experiment: Antagonist activity at human recombinant TRPV1 receptor assessed as inhibition of capsaicin-induced calcium uptake by FLIPR assay; assay type: functional
Chain of Transient receptor potential cation channel subfamily V member 1 (Q8NER1 whole entry): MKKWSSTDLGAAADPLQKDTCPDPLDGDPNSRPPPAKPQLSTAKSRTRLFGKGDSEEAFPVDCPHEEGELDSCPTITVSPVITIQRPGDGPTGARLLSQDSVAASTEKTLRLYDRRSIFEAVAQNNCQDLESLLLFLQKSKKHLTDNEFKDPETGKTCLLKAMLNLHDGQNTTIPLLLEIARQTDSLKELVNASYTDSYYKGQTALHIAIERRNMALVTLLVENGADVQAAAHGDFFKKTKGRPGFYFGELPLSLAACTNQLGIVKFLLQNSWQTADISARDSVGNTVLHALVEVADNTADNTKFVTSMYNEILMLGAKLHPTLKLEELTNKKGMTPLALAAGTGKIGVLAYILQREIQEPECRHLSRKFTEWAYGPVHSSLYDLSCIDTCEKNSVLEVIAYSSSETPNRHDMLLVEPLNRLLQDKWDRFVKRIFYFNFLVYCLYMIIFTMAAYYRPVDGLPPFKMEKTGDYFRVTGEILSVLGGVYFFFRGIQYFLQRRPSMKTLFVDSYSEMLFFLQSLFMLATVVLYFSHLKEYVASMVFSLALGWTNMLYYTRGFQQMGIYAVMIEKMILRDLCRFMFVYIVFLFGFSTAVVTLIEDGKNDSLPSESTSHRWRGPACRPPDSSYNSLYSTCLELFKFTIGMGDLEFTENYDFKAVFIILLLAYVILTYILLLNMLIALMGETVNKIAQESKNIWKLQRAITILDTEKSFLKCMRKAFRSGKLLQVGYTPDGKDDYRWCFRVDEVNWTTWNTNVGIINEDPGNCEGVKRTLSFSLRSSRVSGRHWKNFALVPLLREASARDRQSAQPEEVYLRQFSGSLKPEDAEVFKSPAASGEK
Method in brief: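 Whole-cell fluorescence imaging assay (FLIPR II) of the rise in intracellular Ca2+ on capsaicin addition. Inhibition by the test compound is quantified.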

[3] = Intrinsic clearance in human liver microsomes assessed per mg of protein; assay type: ADME, Microsome; conditions: read-out: CLH
[4] = test system: Rattus norvegicus; experiment: Analgesic activity against carrageenan-induced thermal hyperalgesia in Sprague-Dawley rat assessed as paw withdrawal latency at 100 umol/kg, po after 30 mins after 3 hrs; assay type: functional
Method in brief: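 Male Sprague-Dawley rats (125-200 g), groups of 7. Under isoflurane, 100 µl of 1% carrageenan is injected subcutaneously into the plantar left hind paw, and testing is done 3 h later. After 30 min acclimation on a 30 °C glass surface, radiant heat is focused on the affected paw. Withdrawal latency is the mean of two trials about 5 min apart, with a 20 s cut-off. Naïve rats serve as controls. Single oral dose.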

[5] = Clearance in rat hepatocytes assessed as per 10^6 cells; assay type: ADME, cell-based, Hepatocyte; conditions: read-out: CLH
[6] = test system: Rattus norvegicus; experiment: Analgesic activity against capsaicin-induced thermal hyperalgesia in Sprague-Dawley rat assessed as paw withdrawal latency at 90 umol/kg, po after 30 mins; assay type: functional
Method in brief: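 Male Sprague-Dawley rats (125-200 g), groups of 7, acclimatized at least 3 days and tested in the light phase. Capsaicin 10 μg/5 μL is injected intradermally into the plantar left hind paw of restrained rats. Heat hyperalgesia is read 30 min later as radiant-heat paw withdrawal latency on a 30 °C glass surface: two trials about 5 min apart, averaged, 20 s cut-off. Naïve rats serve as controls. Single oral dose.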

[7] = molecular target: Transient receptor potential cation channel subfamily V member 1 (Rattus norvegicus) (UniProt O35433); experiment: Binding affinity to rat TRPV1 at 1 uM
Chain of Transient receptor potential cation channel subfamily V member 1 (Rattus norvegicus) (O35433 whole entry): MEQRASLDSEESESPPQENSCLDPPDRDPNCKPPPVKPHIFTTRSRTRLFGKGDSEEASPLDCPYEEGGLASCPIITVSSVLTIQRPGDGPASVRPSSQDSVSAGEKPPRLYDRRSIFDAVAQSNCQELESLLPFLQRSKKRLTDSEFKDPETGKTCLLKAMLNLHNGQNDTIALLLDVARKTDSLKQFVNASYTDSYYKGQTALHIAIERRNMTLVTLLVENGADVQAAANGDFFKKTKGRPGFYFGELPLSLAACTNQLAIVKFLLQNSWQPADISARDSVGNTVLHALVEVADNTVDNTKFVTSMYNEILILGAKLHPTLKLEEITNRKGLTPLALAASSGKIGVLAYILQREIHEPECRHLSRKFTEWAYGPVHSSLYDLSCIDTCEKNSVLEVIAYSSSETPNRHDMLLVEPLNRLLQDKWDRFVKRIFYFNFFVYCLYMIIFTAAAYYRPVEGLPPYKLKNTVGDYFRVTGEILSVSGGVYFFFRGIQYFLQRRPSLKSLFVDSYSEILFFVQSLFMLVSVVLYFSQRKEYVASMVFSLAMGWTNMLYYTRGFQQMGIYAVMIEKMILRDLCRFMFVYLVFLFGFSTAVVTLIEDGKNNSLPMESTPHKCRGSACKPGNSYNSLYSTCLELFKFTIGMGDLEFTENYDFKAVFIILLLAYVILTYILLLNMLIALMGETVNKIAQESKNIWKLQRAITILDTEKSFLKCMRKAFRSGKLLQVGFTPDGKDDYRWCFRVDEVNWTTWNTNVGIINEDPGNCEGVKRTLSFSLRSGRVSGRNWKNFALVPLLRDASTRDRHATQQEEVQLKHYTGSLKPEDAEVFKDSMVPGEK

[8] = test system: Rattus norvegicus; experiment: Toxicity in Sprague-Dawley rat assessed as effect on body temperature at 100 umol/kg, po; assay type: organism-based; conditions: in vivo
[9] = Oral bioavailability in Sprague-Dawley rat; assay type: ADME, organism-based; conditions: in vivo
[10] = Half life in iv dosed Sprague-Dawley rat; assay type: ADME, organism-based; conditions: in vivo

SMILES | solubility [1] [µM] | IC50 [2] [nM] | also measured
CC(C)(C)c1ccc(CNc2ccc3sc(CO)nc3c2)cc1 | – | 833 | –
O=C(Nc1ccc2sc(CO)nc2c1)c1ccc(C(F)(F)F)nc1 | 61 (≈ 21.6 µg/mL) | – | microsomal CLint [3]: 13 µL/min/mg
O=S(=O)(Nc1ccc2sc(CO)nc2c1)c1ccc(Br)cc1 | – | > 10000 | –
Cc1ccc(-c2cc(C(F)(F)F)nn2-c2ccc(S(N)(=O)=O)cc2)cc1 [CELECOXIB] | – | – | Activity [4]: 35%
CC(O)c1nc2cc(NC(=O)c3ccc(C(C)(C)C)cc3)ccc2s1 (racemic) | – | 223 | –
CC(C)(C)c1ccc(C(=O)Nc2ccc3sc(CNS(C)(=O)=O)nc3c2)cc1 | – | 708 | –
O=C(Nc1ccc2sc(CO)nc2c1)c1ccc(OCC(F)(F)F)nc1 | 9 (≈ 3.45 µg/mL) | 41 | –
Cc1cc(OC(C)C)ccc1C(=O)Nc1ccc2sc(CO)nc2c1 | 9 (≈ 3.21 µg/mL) | – | hepatocyte CLint [5]: 12 µL/min/1e6 cells
Cc1cc(Br)ccc1C(=O)Nc1ccc2sc(CO)nc2c1 | 10 (≈ 3.77 µg/mL) | 52.3 | hepatocyte CLint [5]: 24 µL/min/1e6 cells; Activity [6]: 72%; Activity [7]: Active; Activity [4]: 35%; Activity [8]: Non-toxic; bioavailability [9]: 53%; half-life [10]: 2.4 h
CC(C)(C)c1ccc(C(=O)Nc2ccc3sc(CN)nc3c2)cc1 | – | 987 | –
Cc1ccc(CCNC(=O)c2ccc3sc(CO)nc3c2)cc1 | – | 1610 | –
O=S(=O)(Nc1ccc(C(F)(F)F)cc1)c1ccc2sc(CO)nc2c1 | – | 5570 | –
CC(=O)NCc1nc2cc(NC(=O)c3ccc(C(C)(C)C)cc3)ccc2s1 | – | 2410 | –
CC(C)(C)c1ccc(NC(=O)c2ccc3sc(CO)nc3c2)cc1 | – | > 10000 | –
O=C(Nc1ccc2sc(CO)nc2c1)c1ccc(N2CCCCC2)nc1 | 4 (≈ 1.47 µg/mL) | – | –
O=C(Nc1ccc2sc(CO)nc2c1)C1CCC(C(F)(F)F)CC1 (stereo not drawn) | 77 (≈ 27.6 µg/mL) | > 10000 | –
O=C(Nc1ccc2sc(CO)nc2c1)c1ccc(CN2CCOCC2)cc1 | 419 (≈ 161 µg/mL) | > 10000 | microsomal CLint [3]: 13 µL/min/mg
Cc1nc2cc(NC(=O)c3ccc(C(C)(C)C)cc3)ccc2s1 | 2.2 (≈ 0.714 µg/mL) | 27 | –
Cn1nc(C(F)(F)F)cc1C(=O)Nc1ccc2sc(CO)nc2c1 | 14 (≈ 4.99 µg/mL) | 157 | microsomal CLint [3]: 9 µL/min/mg
CC(C)(C)Oc1cccc(C(=O)Nc2ccc3sc(CO)nc3c2)c1 | 181 (≈ 64.5 µg/mL) | 1070 | –

Second part, led by results:

solubility [1] [µM] | IC50 [2] [nM] | SMILES | also measured
25 (≈ 7.71 µg/mL) | 175 | C#Cc1ccc(C(=O)Nc2ccc3sc(CO)nc3c2)cc1 | –
3 (≈ 0.956 µg/mL) | 68.2 | O=C(Nc1ccc2sc(CO)nc2c1)c1ccc(Cl)cc1 | hepatocyte CLint [5]: 66 µL/min/1e6 cells; microsomal CLint [3]: 14 µL/min/mg
11 (≈ 4.08 µg/mL) | 52.2 | CC(C)(C)OCc1ccc(C(=O)Nc2ccc3sc(CO)nc3c2)cc1 | –
37 (≈ 12.7 µg/mL) | 489 | CCOCc1ccc(C(=O)Nc2ccc3sc(CO)nc3c2)cc1 | microsomal CLint [3]: 24 µL/min/mg
5160 (≈ 1910 µg/mL) | > 10000 | CCN(CC)Cc1ccc(C(=O)Nc2ccc3sc(CO)nc3c2)cc1 | –
7 (≈ 2.33 µg/mL) | 85.9 | Cc1cc(Cl)ccc1C(=O)Nc1ccc2sc(CO)nc2c1 | hepatocyte CLint [5]: 17 µL/min/1e6 cells
6 (≈ 2.04 µg/mL) | 3.7 | CC(C)(C)c1ccc(C(=O)Nc2ccc3sc(CO)nc3c2)cc1 | microsomal CLint [3]: 57 µL/min/mg
– | 11.9 | O=C(Nc1ccc2sc(CO)nc2c1)c1ccc(C(F)(F)F)cc1 | –
38 (≈ 13 µg/mL) | 33.4 | CC(C)Oc1ccc(C(=O)Nc2ccc3sc(CO)nc3c2)cc1 | hepatocyte CLint [5]: 57 µL/min/1e6 cells; microsomal CLint [3]: 12 µL/min/mg
64 (≈ 22.8 µg/mL) | 9.8 | CC(C)(C)Oc1ccc(C(=O)Nc2ccc3sc(CO)nc3c2)cc1 | microsomal CLint [3]: 19 µL/min/mg
5 (≈ 1.82 µg/mL) | 26.5 | O=C(Nc1ccc2sc(CO)nc2c1)c1ccc(Br)cc1 | hepatocyte CLint [5]: 54 µL/min/1e6 cells
